# Data taken from ChEMBL document CHEMBL4613273, “Discovery of Aryl Formyl Piperidine Derivatives as Potent, Reversible, and Selective Monoacylglycerol Lipase Inhibitors” (J Med Chem, 2020).
# Calls of active or inactive are those of the source. The rule behind the calls is not given here.
# What was measured:
# [1] = target: T1, Cannabinoid receptor 1 (Homo sapiens, UniProt P21554); experiment: Inhibition of CB1 receptor (unknown origin) expressed in Flpin-CHO cells at 10 uM incubated for 10 mins by Eu-cAMP tracer based cAMP accumulation assay relative to control
# T1 sequence (P21554 whole entry): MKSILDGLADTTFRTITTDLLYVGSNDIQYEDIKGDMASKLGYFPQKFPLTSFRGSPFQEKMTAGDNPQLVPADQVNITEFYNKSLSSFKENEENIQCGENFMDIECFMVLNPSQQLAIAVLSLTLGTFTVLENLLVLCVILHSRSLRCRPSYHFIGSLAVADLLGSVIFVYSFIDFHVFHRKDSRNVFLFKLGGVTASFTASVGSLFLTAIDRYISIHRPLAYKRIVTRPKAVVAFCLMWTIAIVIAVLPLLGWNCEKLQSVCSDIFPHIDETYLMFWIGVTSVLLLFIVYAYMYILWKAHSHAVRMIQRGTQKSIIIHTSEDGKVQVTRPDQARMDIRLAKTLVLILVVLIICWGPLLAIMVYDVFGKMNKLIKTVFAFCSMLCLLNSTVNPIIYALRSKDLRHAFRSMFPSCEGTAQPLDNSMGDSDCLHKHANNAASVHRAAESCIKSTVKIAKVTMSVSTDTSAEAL
# [2] = Half life in Sprague-Dawley rat plasma at 10 mg/kg, iv measured over 1 to 300 mins post dose by LC-MS/MS analysis; format: ADME, organism-based
# [3] = system: Mus musculus; experiment: Antidepressant activity in ICR mouse model of reserpine-induced depression assessed as reduction in fear at 4 to 16 mg/kg, sc for 6 days followed by reserpine injection 2 hrs after last compound dose and measured after 2 hrs; format: functional, organism-based
# Procedure, shortened: (§1)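 In mice, depression was induced with reserpine 4 mg/kg, and the compound was given s.c. at 4, 8 or 16 mg/kg. Controls received phosphate buffer alone. Awakening, finger contact, fear, head touch, autonomous movement, straight and eyelid closure were scored. Data are mean ± SD of 3 independent experiments.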
# [4] = AUC (0 to infinity) in Sprague-Dawley rat plasma at 10 mg/kg, ig measured over 1 to 300 mins post dose by LC-MS/MS analysis; format: ADME, organism-based; design: dose 10 mg/kg, route […], time infinity; details: in vivo, po
# [5] = system: Mus musculus; experiment: Antidepressant activity in ICR mouse model of reserpine-induced depression assessed as reduction in awakening at 4 to 16 mg/kg, sc for 6 days followed by reserpine injection 2 hrs after last compound dose and measured after 2 hrs; format: functional, organism-based
# Procedure, shortened: as §1
# [6] = Tmax in Sprague-Dawley rat plasma at 10 mg/kg, ig measured over 1 to 300 mins post dose by LC-MS/MS analysis; format: ADME, organism-based; details: po
# [7] = Half life in Sprague-Dawley rat brain at 10 mg/kg, ig measured over 5 to 720 mins post dose by LC-MS/MS analysis
# [8] = Cmax in Sprague-Dawley rat plasma at 10 mg/kg, iv measured over 1 to 300 mins post dose by LC-MS/MS analysis; format: ADME, organism-based; design: dose 10 mg/kg, route intravenous
# [9] = target: T2, Cannabinoid receptor 2 (Homo sapiens, UniProt P34972); experiment: Inhibition of CB2 receptor (unknown origin) expressed in Flpin-CHO cells at 10 uM incubated for 10 mins by Eu-cAMP tracer based cAMP accumulation assay relative to control
# T2 sequence (P34972 whole entry): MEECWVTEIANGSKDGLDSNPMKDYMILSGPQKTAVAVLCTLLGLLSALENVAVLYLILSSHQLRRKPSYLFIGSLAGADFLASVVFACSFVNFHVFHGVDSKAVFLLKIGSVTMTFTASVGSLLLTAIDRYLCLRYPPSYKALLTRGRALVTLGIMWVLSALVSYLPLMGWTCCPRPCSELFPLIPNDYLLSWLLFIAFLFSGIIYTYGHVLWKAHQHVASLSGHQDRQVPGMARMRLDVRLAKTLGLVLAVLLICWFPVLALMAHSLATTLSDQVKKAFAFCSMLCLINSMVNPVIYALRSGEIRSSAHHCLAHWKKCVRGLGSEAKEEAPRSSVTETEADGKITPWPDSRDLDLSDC
# [10] = Half life in Sprague-Dawley rat plasma at 10 mg/kg, ig measured over 1 to 300 mins post dose by LC-MS/MS analysis; format: ADME, organism-based; details: po
# [11] = system: Mus musculus; experiment: Antidepressant activity in ICR mouse model of reserpine-induced depression assessed as reduction in straight scores at 4 to 16 mg/kg, sc for 6 days followed by reserpine injection 2 hrs after last compound dose and measured after 2 hrs; format: functional, organism-based
# Procedure, shortened: as §1
# [12] = target: T2, Cannabinoid receptor 2; experiment: Inhibition of CB2 receptor (unknown origin) expressed in Flpin-CHO cells incubated for 10 mins by Eu-cAMP tracer based cAMP accumulation assay; format: functional, cell-based
# [13] = target: T3, Monoglyceride lipase (Homo sapiens) (UniProt Q99685); experiment: Reversible inhibition of human recombinant MAGL at 1 uM pre-incubated for 5 mins before MAGL substrate 4-NPA addition followed by 10 fold dilution and measured after 10 mins
# T3 sequence (whole entry): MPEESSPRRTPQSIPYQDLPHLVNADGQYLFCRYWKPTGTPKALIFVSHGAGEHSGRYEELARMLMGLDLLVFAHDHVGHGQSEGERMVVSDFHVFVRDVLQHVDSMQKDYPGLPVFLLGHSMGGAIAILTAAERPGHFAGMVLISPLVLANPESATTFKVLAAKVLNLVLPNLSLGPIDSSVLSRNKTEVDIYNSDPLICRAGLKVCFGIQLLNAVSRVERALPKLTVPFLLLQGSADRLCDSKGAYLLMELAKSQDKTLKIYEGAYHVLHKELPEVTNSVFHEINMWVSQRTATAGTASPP
# Procedure, shortened: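 Human MAGL was preincubated with 1 μM inhibitor and then diluted 10-fold to a final 0.1 μM. Percent inhibition after dilution was compared with direct 1 μM and 0.1 μM samples to judge reversibility.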
# [14] = Bioavailability (0 to t) in Sprague-Dawley rat plasma at 10 mg/kg, ig measured over 1 to 300 mins post dose by LC-MS/MS analysis
# [15] = target: T1, Cannabinoid receptor 1; experiment: Inhibition of CB1 receptor (unknown origin) expressed in Flpin-CHO cells incubated for 10 mins by Eu-cAMP tracer based cAMP accumulation assay; format: functional, cell-based
# [16] = Bioavailability (0 to infinity) in Sprague-Dawley rat plasma at 10 mg/kg, ig measured over 1 to 300 mins post dose by LC-MS/MS analysis
# [17] = Stability in mouse liver microsomes assessed as parent compound remaining level at 100 uM pre-incubated for 5 mins before NADPH addition and measured after 60 mins by UPLC-MS/MS analysis; format: ADME, Microsome; details: read-out: Stability
# Procedure, shortened: (§2)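 Liver microsomes from human, mouse and rat were incubated with the compound. Remaining parent compound was followed at several time points up to 60 min and expressed as percent remaining.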
# [18] = Cmax in Sprague-Dawley rat plasma at 10 mg/kg, ig measured over 1 to 300 mins post dose by LC-MS/MS analysis; format: ADME, organism-based; design: dose 10 mg/kg, route […]; details: po
# [19] = target: T4, Monoglyceride lipase (Homo sapiens, UniProt Q99685); experiment: Competitive inhibition of human recombinant MAGL at 31.25 nM to 125 nM pre-incubated for 5 mins before MAGL substrate addition and further incubated for 10 mins
# T4 sequence (Q99685 whole entry): T3 sequence (whole entry)
# Procedure, shortened: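 Mode of inhibition was assessed from Michaelis–Menten kinetics run at several inhibitor concentrations. Enzyme activity was plotted against substrate concentration and fitted to a mixed-model inhibition (competitive, uncompetitive and noncompetitive terms), giving Vmax, Km and α.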
# [20] = target: T4, Monoglyceride lipase; experiment: Inhibition of human recombinant MAGL pre-incubated for 5 mins before MAGL substrate addition and further incubated for 10 mins
# [21] = AUC (0 to t) in Sprague-Dawley rat brain at 10 mg/kg, ig measured over 5 to 720 mins post dose by LC-MS/MS analysis; details: in vivo
# [22] = AUC (0 to t) in Sprague-Dawley rat plasma at 10 mg/kg, ig measured over 1 to 300 mins post dose by LC-MS/MS analysis; format: ADME, organism-based; details: in vivo, po
# [23] = system: Mus musculus; experiment: Antidepressant activity in ICR mouse model of reserpine-induced depression assessed as reduction in autonomous movement at 4 to 16 mg/kg, sc for 6 days followed by reserpine injection 2 hrs after last compound dose and measured after 2 hrs; format: functional, organism-based
# Procedure, shortened: as §1
# [24] = organism: Homo sapiens; experiment: Selectivity index, ratio of IC50 for inhibition of human recombinant FAAH to IC50 for inhibition of human recombinant MAGL
# [25] = Stability in human liver microsomes assessed as parent compound remaining level at 100 uM pre-incubated for 5 mins before NADPH addition and measured after 60 mins by UPLC-MS/MS analysis; format: ADME, Microsome; details: read-out: Stability
# Procedure, shortened: as §2
# [26] = system: Mus musculus; experiment: Antidepressant activity in ICR mouse model of reserpine-induced depression assessed as immobility time at 5 mg/kg, ig by tail suspension test (reference value: 132.38 +/- 44.51 secs); format: functional
smiles,measurement,setting,value
O=C(Nc1cccc(Cl)c1)C1CCN(C(=O)c2ccc3ccccc3c2)CC1,inhibition,[1],29.7%
same,half-life,[2],1.1 h
same,Activity,[3],Active
same,AUC,[4],17791.86 µg·min/L
same,Activity,[5],Active
same,Tmax,[6],0.567 h
same,half-life,[7],2.44 h
same,Cmax,[8],5480 ng/mL
same,inhibition,[9],20.4%
same,half-life,[10],4.96 h
same,Activity,[11],Active
same,EC50,[12],> 10000 nM
same,inhibition,[13],Active
same,bioavailability,[14],12.2%
same,EC50,[15],> 10000 nM
same,bioavailability,[16],21.6%
same,"remaining at 1 h, 100 µM",[17],57.9%
same,Cmax,[18],83.1 ng/mL
same,Ki,[19],13.4 nM
same,IC50,[20],14.7 nM
same,AUCt,[21],3582.71 µg·min/L
same,AUCt,[22],9913.54 µg·min/L
same,Activity,[23],Active
same,Ratio IC50,[24],6780
same,"remaining at 1 h, 100 µM",[25],88.5%
same,Time,[26],89.87 s
